ChEMBL document CHEMBL3352259, “Benzimidazole--ibuprofen/mesalamine conjugates: potential candidates for multifactorial diseases” (Eur J Med Chem, 2015)

How the values were obtained:
Rattus norvegicus [1] = experiment: Antiinflammatory activity against carrageenan-induced ip dosed Wistar rat paw edema model assessed as inhibition of edema administered 30 mins prior to carrageenan challenge measured after 60 mins; format: functional
Procedure, shortened: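 Wistar rats (150-200 g, either sex), 150 µmol/kg i.p. 30 min before subplantar carrageenan; vehicle control 0.5% SCMC. Paw volume read at 0, 30, 60, 120, 180 min. % oedema inhibition = 100 − [(treated paw volume/control paw volume) × 100].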

Mus musculus [2] = experiment: Immunomodulatory activity in albino mouse assessed as change in humoral antibody titre at 150 umol/kg, po for 7 days followed by sheep RBC challenge measured on day 14; format: functional
Procedure, shortened: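 Albino mice, 6 per group, 150 µmol/kg p.o. for 7 days. On day 7, challenged i.p. with 0.1 mL sheep RBC suspension (about 1×10^8 cells per 0.1 mL, saline-washed). Retro-orbital blood taken on day 14, serum separated at 2500 rpm for 10 min, and antibody titre determined by microtitre haemagglutination. Mean ± SD.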

Mus musculus [3] = experiment: Immunomodulatory activity in albino mouse assessed as change in carbon clearance index at 150 umol/kg, po for 5 days followed by carbon ink challenge; format: functional
Procedure, shortened: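 Albino mice (18-22 g), 6 per group, 150 µmol/kg p.o. daily for 5 days (control 0.5% SCMC, 0.3 mL). Carbon ink suspension (10 µL/g) given via tail vein 48 h later. Retro-orbital blood at 3 and 15 min, 25 µL into 2 mL 0.1% Na2CO3, OD read. K = (ln OD1 − ln OD2)/12. Mean ± SD.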

Rattus norvegicus [4] = experiment: Gastrointestinal toxicity in Wistar rat assessed as ulcer index at 150 umol/kg, po administered for 3 days measured on day 4 (reference value: 0.33 +/-0.20); format: organism-based; details: in vivo, 72 h
Rattus norvegicus [5] = experiment: Antioxidant activity in Wistar rat assessed as catalase level measured per mg of protein at 150 umol/kg, po administered for 3 days measured on day 4 (reference value: 22.14 +/- 1.19 umol); format: functional
Rattus norvegicus [6] = experiment: Antioxidant activity in Wistar rat assessed as thiobarbituric acid reactive substance level measured per mg of protein at 150 umol/kg, po administered for 3 days measured on day 4 (reference value: 3.72 +/- 00.23 nmol); format: functional
Rattus norvegicus [7] = experiment: Antioxidant activity in Wistar rat assessed as GSH level measured per 100 mg of protein at 150 umol/kg, po administered for 3 days measured on day 4 (reference value: 184.10 +/- 4.19 umol); format: functional

Row | Structure (SMILES) | inhibition (INH) (Rattus norvegicus [1]) [%] | Activity (Mus musculus [2]) [%] | Activity (Mus musculus [3]) [%] | UI (Rattus norvegicus [4]) | Activity (Rattus norvegicus [5]) [µmol] | Activity (Rattus norvegicus [6]) [nmol] | Activity (Rattus norvegicus [7]) [µmol]
1 | CC(C)Cc1ccc(C(C)C(=O)O)cc1 (stereo not drawn) [IBUPROFEN] | 53.8 |  |  |  |  |  | 
2 | COc1ccc2nc(NC(=O)C(C)c3ccc(CC(C)C)cc3)[nH]c2c1 (stereo not drawn) | 55.3 | 26.9 | 52.9 |  |  |  | 
3 | c1ccc([C@H]2CN3CCSC3=N2)cc1 [LEVAMISOLE] |  | 65.3 | 88.2 |  |  |  | 
4 | COc1ccc2nc(C(C)c3ccc(CC(C)C)cc3)[nH]c2c1 (stereo not drawn) | 64.7 | 42.3 | 52.9 |  |  |  | 
5 | CC(C)Cc1ccc(C(C)c2nc3ccccc3[nH]2)cc1 (stereo not drawn) | 57.1 | 57.6 | >100 | 0.92 | 18.26 | 5.9 | 158.6
6 | Cc1ccc2nc(-c3cc(N)ccc3O)[nH]c2c1 | 52.4 | 42.3 | 58.8 |  |  |  | 
7 | CC(C)Cc1ccc(C(C)C(=O)Nc2nc3ccc([N+](=O)[O-])cc3[nH]2)cc1 (stereo not drawn) | 34.3 | 15.3 | 23.5 |  |  |  | 
8 | Cc1ccc2nc(NC(=O)c3cc(N)ccc3O)[nH]c2c1 | 48.8 | -38.4 | -35.2 |  |  |  | 
9 | Nc1ccc(O)c(-c2nc3ccc(C(=O)c4ccccc4)cc3[nH]2)c1 | 62.6 | 69.2 | >100 | 1.1 | 16.94 | 8.95 | 153.38
10 | Nc1ccc(O)c(C(=O)Nc2nc3ccc(C(=O)c4ccccc4)cc3[nH]2)c1 | 52.1 | -26.9 | -17.6 |  |  |  | 
11 | Nc1ccc(O)c(C(=O)O)c1 [MESALAMINE] | 50 |  |  |  |  |  | 
12 | Nc1ccc(O)c(-c2nc3ccc([N+](=O)[O-])cc3[nH]2)c1 | 42.9 | 23 | 41.2 |  |  |  | 
13 | CC(C)Cc1ccc(C(C)C(=O)Nc2nc3ccc(C(=O)c4ccccc4)cc3[nH]2)cc1 (stereo not drawn) | 60.1 | 42.3 | 64.7 |  |  |  | 
14 | Cc1ccc2nc(NC(=O)C(C)c3ccc(CC(C)C)cc3)[nH]c2c1 (stereo not drawn) | 54.1 | 23.1 | 47.1 |  |  |  | 
15 | Nc1ccc(O)c(-c2nc3ccccc3[nH]2)c1 | 54.6 | 61.5 | >100 | 0.58 | 18.78 | 5.47 | 178.18
16 | Cc1ccc2nc(C(C)c3ccc(CC(C)C)cc3)[nH]c2c1 (stereo not drawn) | 58 | 38.4 | 70.5 |  |  |  | 
17 | Nc1ccc(O)c(C(=O)Nc2nc3ccc([N+](=O)[O-])cc3[nH]2)c1 | 36.9 | -50 | -41.1 | 0.4 | 11.87 | 11.98 | 127.32
18 | COc1ccc2nc(NC(=O)c3cc(N)ccc3O)[nH]c2c1 | 50 | -34.6 | -29.4 |  |  |  | 
19 | Nc1ccc(O)c(C(=O)Nc2nc3ccccc3[nH]2)c1 | 50 | -34.6 | -29.4 |  |  |  | 
20 | CC(C)Cc1ccc(C(C)C(=O)Nc2nc3ccccc3[nH]2)cc1 (stereo not drawn) | 53.8 | 38.4 | 76.4 |  |  |  | 
21 | COc1ccc2c(c1)c(CC(=O)O)c(C)n2C(=O)c1ccc(Cl)cc1 [INDOMETHACIN] |  |  |  | 3.17 | 7.79 | 30.41 | 85.2
22 | COc1ccc2nc(-c3cc(N)ccc3O)[nH]c2c1 | 55.7 | 46.2 | 70.5 |  |  |  | 
23 | CC(C)Cc1ccc(C(C)c2nc3ccc([N+](=O)[O-])cc3[nH]2)cc1 (stereo not drawn) | 38 | 19.2 | 29.4 |  |  |  | 
24 | CC(C)Cc1ccc(C(C)c2nc3ccc(C(=O)c4ccccc4)cc3[nH]2)cc1 (stereo not drawn) | 68.1 | 61.5 | >100 | 0.7 | 14.12 | 11.28 | 131.5
